According to ChEMBL document CHEMBL2203050, “Synthesis, evaluation and structure-activity relationships of triazine dimers as novel antiviral agents” (Bioorg Med Chem Lett, 2012):
pEC50: −log10 of the molar value. The source made the active and inactive calls. The calls are words filed in the database; no cut-off is given here.

Key:
[1] = Selectivity index, ratio of CC50 for human TZM-b1 cells to EC50 for HIV1; type: toxicity, cell-based; details: read-out: Ratio CC50/EC50
[2] = system: Human immunodeficiency virus 1; assay: Antiviral activity against HIV1 infected in human TZM-b1 cells; type: functional, organism-based; details: Human immunodeficiency virus 1, TZM-b1
[3] = Cytotoxicity against human TZM-b1 cells; type: cell-based
[4] = system: Human immunodeficiency virus 1; assay: Antiviral activity against HIV1 harboring reverse transcriptase VI829 mutant; type: functional, organism-based
[5] = system: Human immunodeficiency virus 1; assay: Ratio of EC50 for HIV1 Ba-L harboring reverse transcriptase V106A mutant to EC50 for wild type HIV1 Ba-L; type: functional
[6] = system: Human immunodeficiency virus 1; assay: Ratio of EC50 for HIV1 harboring reverse transcriptase VI829/Y181C mutant to EC50 for wild type HIV1 VI829
[7] = system: Human immunodeficiency virus 1; assay: Ratio of EC50 for HIV1 harboring reverse transcriptase VI829 L100I, K103N mutant to EC50 for wild type HIV1 VI829
[8] = system: Human immunodeficiency virus 1; assay: Antiviral activity against HIV1 assessed as inhibition of viral p24 antigen production treated every 1 hr for 12 hrs by ELISA based time-of-drug addition assay; type: functional, organism-based
In short: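 TZM-bl cells (2 × 10⁴ per well) were infected with virus at 0.4 MOI, with or without compound, for 1 h. Unbound virus was washed off and fresh medium was added, with or without compound. Compound at 50–500 × EC₅₀ was then added each hour over 12 h. p24 was measured by in-house antigen-capture ELISA at 24 h, giving a single replication round. Cells plus medium and cells plus virus served as controls.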

[9] = system: Human immunodeficiency virus 1; assay: Antiviral activity against HIV1 Ba-L harboring reverse transcriptase V106A mutant; type: functional, organism-based; details: Human immunodeficiency virus 1, Ba-L
[10] = system: Human immunodeficiency virus 1; assay: Antiviral activity against HIV1 harboring reverse transcriptase VI829 L100I, K103N mutant; type: functional, organism-based
[11] = system: Human immunodeficiency virus 1; assay: Antiviral activity against HIV1 harboring reverse transcriptase VI829/Y181C mutant; type: functional, organism-based
[12] = system: Human immunodeficiency virus 1; assay: Antiviral activity against wild type HIV1 Ba-L; type: functional, organism-based; details: Human immunodeficiency virus 1, Ba-L

Row | SMILES | selectivity ratio [1] | pEC50 [2] | CC50 [3] [nM] | pEC50 [4] | Ratio EC50 [5] | Ratio EC50 [6] | Ratio EC50 [7] | inhibition [8] | pEC50 [9] | pEC50 [10] | pEC50 [11] | pEC50 [12]
1 | Cc1cc(C)c(Nc2nc(Nc3ccc(C#N)cc3)nc(Nc3ccc(Nc4nc(Nc5ccc(C#N)cc5)nc(Nc5c(C)cc(C)cc5C)n4)cc3)n2)c(C)c1 | > 588 | 6.77 | > 100000 | – | – | – | – | – | – | – | – | –
2 | Cc1cc(C)c(Nc2ccnc(Nc3ccc(C#N)cc3)n2)c(C)c1 [DAPIVIRINE] | 1440 | – | 2880 | 8.70 | 1.3 | 5.4 | >500 | Active | 8.60 | < 6.00 | 7.97 | 8.70
